# The sample as a whole holds a higher share of hits than the screen did.
# T cruzi HTS: inhibitors of intracellular Trypanosoma cruzi; intracellular Trypanosoma cruzi in host cells, plate reader; activity score (inhibition), % at 5.01 µM; 22,000 tested, 4.9% active; AID 651903; in the data active = activity score above about 55%;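 note: parasites and compound incubated about four days before reading; 0% = median of neutral control wells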
# INS-1E rescue: preserves ATP levels in cytokine-treated INS-1E cells; 20,000 tested, 0.1% active; AID 488910; INS-1E cytokine-induced death, ATP luminescence, 48 h; normalised: neutral wells 0, positive control 100; protection from cytokine-induced ATP loss, % at 10 µM;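 active = mean replicate protection from cytokine-induced ATP loss at least 50% and at least 75% of replicates each reaching 50%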
#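 Assay system: INS-1E rat cells / Quantity: 8000 cells per well / Medium: RPMI without phenol red, 5% FBS / Probe or stimulus: three-cytokine cocktail (IFN-γ, TNF-α, IL-1β) / Dosing: one compound concentration, pin transfer / Timing: 48 h co-treatment, 10 min post-lysis read / Technique: CellTiter-Glo luminescence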
# YB-1 expression: YB-1 expression inhibition. U2OS, qRT-PCR YB-1 vs CDIP delta delta Cp, 16 h; active compounds read high; zero = DMSO, each unit about twofold. delta delta Cp (YB-1 minus CDIP) (concentration not given with the values). 30,000 tested, 0.37% active. AID 434959;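 active = delta delta Cp rounded down to an integer at or above 3, about 3 SD of DMSO wells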;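 note: higher means less YB-1 transcript or more CDIP transcript relative to DMSO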
# Starred values were filed as active, the others as inactive; ? = inconclusive; / = not tested or not shown.
SMILES,T cruzi HTS,INS-1E rescue,YB-1 expression
C[C@H]1CN([C@@H](C)CO)C(=O)c2cccc(NC(=O)c3ccc(-c4nccs4)cc3)c2O[C@H]1CN(C)C(=O)Nc1ccc(C(F)(F)F)cc1,23.6,-10.7,-0.0978
C[C@@H]1CN([C@H](C)CO)C(=O)c2cccc(NC(=O)Nc3ccc(F)cc3)c2O[C@@H]1CN(C)Cc1ccc(-c2ccccc2)cc1,68.4*,-46.8,-0.848
C[C@@H]1O[C@@H](O[C@H]2[C@H](O[C@H]3CC[C@@]4(C)C(CC[C@]5(C)C4CC=C4C6CC(C)(C)CC[C@]6(C(=O)O)CC[C@]45C)[C@]3(C)CO)OC[C@H](O)[C@@H]2O)[C@H](O)[C@H](O)[C@H]1O (stereo not given in full),/,/,-1.21
C[C@@H]1CN([C@@H](C)CO)C(=O)c2cc(NC(=O)NC3CCCCC3)ccc2O[C@@H]1CN(C)C(=O)NC1CCCCC1,1.9,2.2,2.74
C[C@H]1CN([C@@H](C)CO)C(=O)Cc2cc(NS(=O)(=O)c3ccccc3)ccc2O[C@H]1CN(C)Cc1ccc(-c2ccccc2)cc1,3.3,1.6,-0.174
C[C@@H]1CN([C@H](C)CO)C(=O)c2cc(NC(=O)Nc3ccccc3)ccc2O[C@H]1CN(C)S(=O)(=O)c1cccs1,-20.9,/,-0.351
C[C@@H]1CCCCO[C@H](CN(C)S(=O)(=O)c2cn(C)cn2)[C@@H](C)CN([C@H](C)CO)C(=O)c2cc(NS(=O)(=O)c3ccc(F)cc3)ccc2O1,-13.1,4.0,-0.0575
C[C@@H]1CN([C@H](C)CO)C(=O)c2cccc(NC(=O)c3ccncc3)c2O[C@@H]1CN(C)Cc1ccc(C(=O)O)cc1,43.2,10.7,-0.367
C[C@H](CO)N1C[C@H](C)[C@H](CN(C)S(=O)(=O)c2cn(C)cn2)Oc2c(NS(=O)(=O)c3cccs3)cccc2C1=O,42.0,3.9,0.168
C[C@@H]1CN([C@H](C)CO)C(=O)c2cccc(NC(=O)c3nc4ccccc4s3)c2O[C@H]1CN(C)Cc1ccc(C(F)(F)F)cc1,61.6*,-60.1,0.144
C[C@H](CO)N1C[C@H](C)[C@H](CN(C)Cc2ccc3c(c2)OCO3)Oc2c(NC(=O)c3nc4ccccc4s3)cccc2C1=O,77.4*,-21.9,0.296
C[C@@H]1CN([C@@H](C)CO)C(=O)c2cc(NS(=O)(=O)c3ccccc3)ccc2O[C@@H]1CN(C)S(=O)(=O)c1ccc(F)cc1,18.8,1.6,0.024
COc1ccc(S(=O)(=O)N(C)C[C@@H]2Oc3ncc(-c4cccc(C(F)(F)F)c4)cc3C(=O)N([C@H](C)CO)C[C@@H]2C)cc1,46.1,/,-0.343
C[C@@H]1CN([C@@H](C)CO)C(=O)Cc2cc(NS(=O)(=O)c3ccc(F)cc3)ccc2O[C@@H]1CN(C)Cc1ccccc1,40.3,-8.3,0.271
C[C@H](CO)N1C[C@H](C)[C@H](CN(C)Cc2ccc(Cl)c(Cl)c2)Oc2ccc(NC(=O)CCCCCC(=O)Nc3ccccc3N)cc2C1=O,-15.8,6.2,0.153
COc1ccc(S(=O)(=O)N(C)C[C@@H]2Oc3c(NC(=O)c4nc5ccccc5s4)cccc3C(=O)N([C@H](C)CO)C[C@H]2C)cc1,44.3,-36.5,-0.131
Cc1noc(C)c1S(=O)(=O)Nc1ccc2c(c1)CC(=O)N([C@@H](C)CO)C[C@H](C)[C@H](CN(C)Cc1ccccc1)O2,1.6,4.8,-0.192
CC(C)NC(=O)Nc1ccc2c(c1)C(=O)N([C@H](C)CO)C[C@@H](C)[C@H](CN(C)Cc1ccccc1)O2,-5.2,-3.6,0.229
C[C@@H]1CN([C@@H](C)CO)C(=O)c2cccc(NC(=O)Nc3ccc4c(c3)OCO4)c2O[C@H]1CN(C)Cc1ccc(Oc2ccccc2)cc1,70.1*,-48.5,-0.883
C[C@H](CO)N1C[C@H](C)[C@H](CN(C)Cc2ccncc2)Oc2ncc(-c3cccc(C(F)(F)F)c3)cc2C1=O,45.7,/,0.0619
C[C@H]1CN([C@@H](C)CO)C(=O)c2cccc(NC(=O)c3nc4ccccc4s3)c2O[C@H]1CN(C)Cc1ccc(Cl)c(Cl)c1,?,-7.6,-0.337
C[C@@H]1CN([C@@H](C)CO)C(=O)c2cccc(NS(=O)(=O)c3ccc(F)cc3)c2O[C@H]1CN(C)C(=O)Nc1ccccc1,1.4,7.1,-0.351
O=C(O)CCCCCCC(=O)N/N=C/c1ccc([N+](=O)[O-])s1,31.9,-5.6,0.565
COc1ccccc1CN1C(=O)c2ccccc2[C@](Cc2ccccc2I)(C(=O)NCCCN(C)C)[C@@H]1c1ccc(CO)cc1,/,/,0.0254
C[C@@H]1CCCCO[C@H](CN(C)C(=O)Nc2ccc3c(c2)OCO3)[C@@H](C)CN([C@H](C)CO)C(=O)c2cc(NC(=O)Nc3ccc(C(F)(F)F)cc3)ccc2O1,75.7*,-34.7,-0.167
SMILES,T cruzi HTS,INS-1E rescue,YB-1 expression
O=C1OC(c2ccccc2)=N/C1=C\c1ccccc1C(F)(F)F,/,/,-0.023
C[C@@H]1CN([C@H](C)CO)C(=O)Cc2cc(NS(=O)(=O)c3ccc(Cl)cc3)ccc2O[C@@H]1CN(C)S(=O)(=O)c1ccccc1,59.1*,-0.3,0.0516
C[C@H](CO)N1C[C@H](C)[C@H](CN(C)Cc2cccc(C(F)(F)F)c2)Oc2ncc(-c3cccc(C(F)(F)F)c3)cc2C1=O,88.8*,/,0.606
Cc1noc(C)c1S(=O)(=O)Nc1cccc2c1O[C@H](CN(C)C(=O)NC(C)C)[C@H](C)CN([C@@H](C)CO)C2=O,1.5,9.2,-0.246
C[C@H]1CN([C@@H](C)CO)C(=O)c2cc(NC(=O)Nc3ccc(C(F)(F)F)cc3)ccc2O[C@H]1CN(C)CC1CCCCC1,73.2*,-95.1,0.342
COc1ccc(S(=O)(=O)Nc2ccc3c(c2)CC(=O)N([C@H](C)CO)C[C@H](C)[C@H](CN(C)S(=O)(=O)c2ccc(Cl)cc2)O3)cc1,23.1,4.3,-0.0219
Cc1cccc(CN(C)C[C@@H]2Oc3ncc(-c4cccc(F)c4)cc3C(=O)N([C@H](C)CO)C[C@@H]2C)c1,40.0,/,0.183
C[C@H]1CN([C@@H](C)CO)C(=O)c2cc(NC(=O)Nc3ccc(C(F)(F)F)cc3)ccc2O[C@@H]1CN(C)CC1CCCCC1,4.8,-1.3,0.0443
O=c1cc(-c2ccc(O)c(O)c2)oc2c(C3OC(CO)C(O)C(O)C3O)c(O)cc(O)c12 (stereo not given),/,/,-0.0746
C[C@H](CO)N1C[C@H](C)[C@@H](CN(C)Cc2ccc(-c3ccccc3)cc2)Oc2c(NC(=O)CCCCCC(=O)Nc3ccccc3N)cccc2C1=O,75.2*,-4.1,-0.198
C[C@@H]1CN([C@H](C)CO)C(=O)c2cc(NS(=O)(=O)c3ccccc3)ccc2O[C@@H]1CN(C)C(=O)Nc1cccc2ccccc12,-23.6,14.6,0.173
C[C@H](CO)N1C[C@H](C)[C@@H](CN(C)S(=O)(=O)c2cccs2)Oc2c(NC(=O)c3nc4ccccc4s3)cccc2C1=O,57.1*,-6.3,0.255
C[C@@H]1CN([C@@H](C)CO)C(=O)c2cccc(NC(=O)c3ccncc3)c2O[C@@H]1CN(C)Cc1ccccc1,-17.9,-0.8,0.0303
COc1ccc(S(=O)(=O)Nc2ccc3c(c2)CC(=O)N([C@H](C)CO)C[C@@H](C)[C@@H](CN(C)S(=O)(=O)c2ccc(Cl)cc2)O3)cc1,60.0*,13.6,0.119
C[C@@H]1CN([C@H](C)CO)C(=O)c2cccc(NC(=O)Nc3cccc4ccccc34)c2O[C@@H]1CN(C)Cc1ccc(-c2ccccc2)cc1,61.3*,-18.7,-0.166
C[C@H]1CN([C@@H](C)CO)C(=O)Cc2cc(NC(=O)Nc3ccc(F)cc3)ccc2O[C@H]1CN(C)Cc1ccc(C(F)(F)F)cc1,45.6,-52.0,0.332

# High-throughput results from PubChem BioAssay.
